These results are taken from ChEMBL document CHEMBL3526045, “Conclusive identification of the oxybutynin-hydrolyzing enzyme in human liver” (Drug Metab Dispos, 2012).

The target in data set [1] is T1, Cocaine esterase (Homo sapiens, UniProt O00748).
T1 sequence (O00748 whole entry): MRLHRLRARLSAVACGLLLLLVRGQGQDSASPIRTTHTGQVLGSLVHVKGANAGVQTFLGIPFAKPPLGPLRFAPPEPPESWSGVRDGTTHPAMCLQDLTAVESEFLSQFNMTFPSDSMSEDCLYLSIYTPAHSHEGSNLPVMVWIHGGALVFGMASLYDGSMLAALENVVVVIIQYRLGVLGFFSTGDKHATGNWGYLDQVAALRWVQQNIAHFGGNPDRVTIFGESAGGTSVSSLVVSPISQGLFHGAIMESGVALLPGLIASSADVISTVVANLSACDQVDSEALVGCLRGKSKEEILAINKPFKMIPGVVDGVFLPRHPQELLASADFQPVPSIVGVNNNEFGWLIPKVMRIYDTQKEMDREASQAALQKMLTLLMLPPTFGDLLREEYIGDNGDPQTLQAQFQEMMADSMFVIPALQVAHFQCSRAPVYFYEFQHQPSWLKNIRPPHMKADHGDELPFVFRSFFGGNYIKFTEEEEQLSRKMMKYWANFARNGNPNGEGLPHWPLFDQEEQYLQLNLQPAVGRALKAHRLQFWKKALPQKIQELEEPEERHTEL
Put plainly: Activity of human recombinant CES2 expressed in baculovirus-infected High Five insect cells assessed as enzyme-mediated compound formation formation treated with oxybutynin at 10 uM for 30 mins by HPLC analysis in presence of 10 uM CES1 inhibitor NDGA. It is filed as ADME. Particulars: 0.5 h. The method in brief:
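Oxybutynin (10 μM) hydrolysis to CPGA by recombinant CES2-expressing microsomes at 0.1 mg/mL final protein, in 0.05 mol/L Tris-HCl pH 7.6 at 37 °C. Inhibitor was added before a 5 min preincubation, with at most 0.2% final DMSO. Substrate addition started the reaction, which ran 30 min. It was stopped with ACN/1% formic acid plus internal standard. CPGA was quantified by LC-MS/MS in negative MRM mode, as relative activity versus control, in duplicate.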

Data set [2] addresses T1, Cocaine esterase. Put plainly: Activity of human recombinant CES2 expressed in baculovirus-infected High Five insect cells assessed as 5 uM CES1 inhibitor clopidogrel-mediated inhibition of enzyme-mediated 2-cyclohexyl-2-phenylglycolic acid formation at 10 uM for 30 mins by HPLC analysis. The settings on record: 0.5 h.
The test system of data set [3] is Liver microsome. Kind of data set: Drug metabolism in human liver microsomes assessed as 2-cyclohexyl-2-phenylglycolic acid formation by Michaelis-Menten equation. It is filed as ADME. In short, it runs like this: (§1)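 Oxybutynin (2.5–250 μM) incubated 15 min at 37 °C in 0.05 mol/L Tris-HCl pH 7.6 after 5 min pre-incubation. Final protein: liver microsomes 0.05, liver cytosol 0.1, recombinant CES1 microsomes 0.05 mg/mL. Stopped with acetonitrile/1% formic acid plus internal standard; CPGA quantified by LC-MS/MS in negative MRM mode; duplicates. Km, Vmax from Michaelis-Menten fit; CLint = Vmax/Km.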

A short description of data set [4]: Drug metabolism in human liver microsomes. In kind it is ADME.
The subject of data set [5] is Liver cytosol. Put plainly: Drug metabolism in human liver cytosol assessed as 2-cyclohexyl-2-phenylglycolic acid formation by Michaelis-Menten equation. It is filed as ADME, tissue-based. In short, it runs like this:
as §1

Data set [6] deals with T1, Cocaine esterase. Put plainly: Activity of human recombinant CES2 expressed in baculovirus-infected High Five insect cells assessed as 50 uM CES1 inhibitor clopidogrel-mediated inhibition of enzyme-mediated 2-cyclohexyl-2-phenylglycolic acid formation at 10 uM for 30 mins by HPLC analysis. Particulars: 0.5 h.
In data set [7] the test system is Liver cytosol. Kind of data set: Drug metabolism in human liver cytosol assessed as 2-cyclohexyl-2-phenylglycolic acid formation per mg of protein by Michaelis-Menten equation. In kind it is ADME, tissue-based. The method in brief: as §1
Data set [8] concerns the target T1, Cocaine esterase. Kind of data set: Activity of human recombinant CES2 expressed in baculovirus-infected High Five insect cells assessed as enzyme-mediated 2-cyclohexyl-2-phenylglycolic acid formation per mg of protein by Michaelis-Menten equation. In kind it is ADME.
Data set [9] has as its target T1, Cocaine esterase. Put plainly: Activity of human recombinant CES2 expressed in baculovirus-infected High Five insect cells assessed as intrinsic clearance for enzyme-mediated 2-cyclohexyl-2-phenylglycolic acid formation per mg of protein by Michaelis-Menten equation. In kind it is ADME.
Data set [10] can be described thus: Activity of human recombinant CES1b/CES1A1 expressed in baculovirus-infected High Five insect cells assessed as enzyme-mediated 2-cyclohexyl-2-phenylglycolic acid formation by Michaelis-Menten equation. In kind it is ADME. The method in brief: as §1
Data set [11] has as its system Liver microsome. Kind of data set: Intrinsic clearance in human liver microsomes assessed as 2-cyclohexyl-2-phenylglycolic acid formation per mg of protein by Michaelis-Menten equation. In kind it is ADME. In short, it runs like this: as §1
(In general: Liver microsomes are a subcellular fraction often used to study metabolism.)

Data set [12] is described as follows: Drug metabolism in human liver cytosol. In kind it is ADME, tissue-based.
The nature of data set [13]: Activity of human recombinant CES1b/CES1A1 expressed in baculovirus-infected High Five insect cells assessed as enzyme-mediated 2-cyclohexyl-2-phenylglycolic acid formation per mg of protein by Michaelis-Menten equation. In kind it is ADME. In short, it runs like this: as §1
In data set [14] the target is T1, Cocaine esterase. Put plainly: Activity of human recombinant CES2 expressed in baculovirus-infected High Five insect cells assessed as 30 to 300 uM CES1 inhibitor procainamide-mediated inhibition of enzyme-mediated 2-cyclohexyl-2-phenylglycolic acid formation at 10 uM for 30 mins by HPLC analysis. The settings on record: 0.5 h.
Data set [15] in a line: Activity of human recombinant CES1b/CES1A1 expressed in baculovirus-infected High Five insect cells assessed as intrinsic clearance for enzyme-mediated 2-cyclohexyl-2-phenylglycolic acid formation per mg of protein by Michaelis-Menten equation. In kind it is ADME. In short, it runs like this:
as §1

Data set [16] deals with T1, Cocaine esterase. Kind of data set: Activity of human recombinant CES2 expressed in baculovirus-infected High Five insect cells assessed as 5 uM CES2 inhibitor loperamide-mediated inhibition of enzyme-mediated 2-cyclohexyl-2-phenylglycolic acid formation at 10 uM for 30 mins by HPLC analysis. Particulars: 0.5 h.
Data set [17] concerns Liver microsome. Kind of data set: Drug metabolism in human liver microsomes assessed as 2-cyclohexyl-2-phenylglycolic acid formation per mg of protein by Michaelis-Menten equation. In kind it is ADME. In short, it runs like this:
as §1

In data set [18] the test system is Liver cytosol. Put plainly: Intrinsic clearance in human liver cytosol assessed as 2-cyclohexyl-2-phenylglycolic acid formation per mg of protein by Michaelis-Menten equation. In kind it is ADME, tissue-based. In short, it runs like this:
as §1

Substrate in data set [19]: CCN(CC)CC#CCOC(=O)C(O)(c1ccccc1)C1CCCCC1
Kind of data set: Activity of human recombinant CES2 expressed in baculovirus-infected High Five insect cells assessed as enzyme-mediated 2-cyclohexyl-2-phenylglycolic acid formation by Michaelis-Menten equation. In kind it is ADME.

Substrate in data set [20]: CCN(CC)CC#CCOC(=O)C(O)(c1ccccc1)C1CCCCC1
Kind of data set: Activity of human CES2. In kind it is ADME.

By Km is commonly meant the substrate concentration at which the rate is half of its maximum. In general, Vmax refers to the top rate of the reaction or transport when substrate is in excess.

With `O=C(O)C(O)(c1ccccc1)C1CCCCC1` (stereo unspecified), the Drug metabolism result at Cocaine esterase [1] is “metabolite_detected”.
In the case of `CCN(CC)CC#CCOC(=O)C(O)(c1ccccc1)C1CCCCC1.Cl` (stereo unspecified) [OXYBUTYNIN CHLORIDE], the “inhibition (INH)” value at Cocaine esterase [2] is listed as less than 11%; at Cocaine esterase [6], 53%; on Cocaine esterase [14] it was less than 14%; on Cocaine esterase [16], 58%. For the same molecule, the Km in the data set with Liver microsome [3] stood at 22 µM; in data set [4], 22 µM; in the data set with Liver cytosol [5], 13 µM; in data set [10] it was 17 µM; in data set [12], 13 µM. For the same molecule, the Vmax came out at 110 pmol/min in the data set on Liver cytosol [7], 32 pmol/min on Cocaine esterase [8], 310 pmol/min in [13] and 130 pmol/min in the data set with Liver microsome [17]. Moreover, the clearance at Cocaine esterase [9] was 0.51 µL/min/mg; in data set [15] it was 18 µL/min/mg. For the same molecule, the CLint in the data set with Liver microsome [11] is 5.9 µL/min/mg; in the data set on Liver cytosol [18] it was 8.2 µL/min/mg.

B1: Cocaine esterase (Homo sapiens) (protein)
chain: MRLHRLRARLSAVACGLLLLLVRGQGQDSASPIRTTHTGQVLGSLVHVKGANAGVQTFLGIPFAKPPLGPLRFAPPEPPESWSGVRDGTTHPAMCLQDLTAVESEFLSQFNMTFPSDSMSEDCLYLSIYTPAHSHEGSNLPVMVWIHGGALVFGMASLYDGSMLAALENVVVVIIQYRLGVLGFFSTGDKHATGNWGYLDQVAALRWVQQNIAHFGGNPDRVTIFGESAGGTSVSSLVVSPISQGLFHGAIMESGVALLPGLIASSADVISTVVANLSACDQVDSEALVGCLRGKSKEEILAINKPFKMIPGVVDGVFLPRHPQELLASADFQPVPSIVGVNNNEFGWLIPKVMRIYDTQKEMDREASQAALQKMLTLLMLPPTFGDLLREEYIGDNGDPQTLQAQFQEMMADSMFVIPALQVAHFQCSRAPVYFYEFQHQPSWLKNIRPPHMKADHGDELPFVFRSFFGGNYIKFTEEEEQLSRKMMKYWANFARNGNPNGEGLPHWPLFDQEEQYLQLNLQPAVGRALKAHRLQFWKKALPQKIQELEEPEERHTEL
Consider B1, for which the Km in [19] worked out at 62 µM; in data set [20], 1100 µM. In data set [20], the Vmax was found to be 0.36 µmol/min/mg.
